# Source: PubChem BioAssay AID504383 (The Scripps Research Institute Molecular Screening Center, 2011)
# Out of some 2,500 compounds screened, about 1,200 (48%) were called active. The set was probably picked from earlier hits. This is one part of the list. Values without a mark were called inactive.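 Rule for the calls: active = mean activation above the low control average plus 3 SD, as set in the primary screen (cut at about 12% in these data); inactive = the rest.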
# Biological target: Troponin I, cardiac muscle (Homo sapiens) + Troponin T, cardiac muscle (Homo sapiens) + Troponin C, slow skeletal and cardiac muscles (Homo sapiens) (UniProt P19429+P45379+P63316)
# Assay: calcium sensitizers of cardiac thin filaments – biochemical, IANBD-TnC fluorescence, triplicate, confirmation (AID 504383);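 note: 0% = DMSO at 0.472 mM calcium and 100% = DMSO at 2.9 mM calcium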
# Settings: IANBD-labeled cardiac RTF, Ca2+ sensitivity fluorescence; at 7.2 µM; active compounds read high; scaled from EC20 to saturating calcium; tested at EC20 calcium, 0.472 mM
# How it was run: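 Material: labelled regulated thin filaments; Reagent: 0.472 mM calcium; Incubation: 15 min compound incubation with filaments at 25 °C; Detection: filament fluorescence intensity; Evaluation: fluorescence increase normalised to calcium controls; Benchmarks: low control EC20 calcium, high control EC100 calcium.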
row,Structure (SMILES),activation
1,OCC[n+]1ccc(/C=C/c2c[nH]c3ccccc23)cc1,6.81%
2,C=CCNc1nnc(SCC(=O)N2CCC(C(N)=O)CC2)s1,15.8% (active)
3,CC1=CC(=C(C#N)c2nc3ccccc3s2)C=C(C)N1c1ccc(F)cc1,74.2% (active)
4,COc1cc(OC)cc(-c2c(-c3cccs3)c3cc(-c4ccc(SC)cc4)ccc3n2C)c1,25.8% (active)
5,CCOc1cc(N(CC)CC)ccc1/C=C(/C#N)c1nc2ccccc2[nH]1,5.8%
6,COc1ccc(C(Nc2ccc(S(=O)(=O)NCC3CCCO3)cc2)C(=O)NC(C)(C)C)cc1OC (stereo not given),9.44%
7,CCOc1cccc2c1OC1(C)CC2NC(=O)N1c1cccc(C(=O)NCc2ccccn2)c1 (stereo not given),5.07%
8,Cc1nnc(N/N=C/c2ccc(O)c([N+](=O)[O-])c2)[nH]c1=O,35.2% (active)
9,COc1cc(-c2c(-c3ccc4c(c3)OCO4)noc2C)ccc1F,37.8% (active)
10,C=C(C)c1sc(-c2ccc(Cl)cc2)nc1C,1.76%
11,O=C(CSC1=NS(=O)(=O)c2ccccc2N1)N1CCCCC1,68.3% (active)
12,COc1cc(OC)c(C(=O)OC(C)C(=O)Nc2cccc(C(F)(F)F)c2)cc1OC (stereo not given),32.5% (active)
13,CCOc1ccc(C2OC34CCCCC3C(C#N)(C#N)C2(C#N)C(=N)O4)cc1OC (stereo not given),7.44%
14,CCOC(=O)c1sc2nc(C)nc(SCC(=O)NC3CCS(=O)(=O)C3)c2c1C (stereo not given),32.3% (active)
15,Cc1nnc(NC(=O)c2sc3nc(-c4cccs4)cc(C(F)(F)F)c3c2N)s1,9.99%
16,O=C(O)C1CCC(CNCc2ccccc2Cl)CC1 (stereo not given),10.5%
17,Cc1cc(S(=O)(=O)Nc2c(C)nn(C)c2C)c(Cl)cc1Cl,10.6%
18,COCCN=c1scc(-c2cc(OC)c(OC)c(OC)c2)n1/N=C/c1c(C)[nH]c2ccccc12,72.2% (active)
19,CC(C)OC(=O)CN1C(=O)S/C(=C/c2ccc(N3CCCCC3)o2)C1=O,13% (active)
20,Cn1cc(C2=C(c3ccc(Cl)cc3Cl)C(=O)NC2=O)c2ccccc21,32.9% (active)
21,Cc1ccc(CSc2nnc(SCC(=O)N/N=C/c3ccccc3OCC(=O)O)s2)cc1,15.5% (active)
22,Cc1ccc(S(=O)(=O)c2c(N)n(Cc3ccco3)c3nc4ccccc4nc23)cc1,8.53%
23,CCOC(=O)CC1=NS(=O)(=O)c2ccccc2N1,9.51%

row,Structure (SMILES),activation
1,CCC(=O)Nc1nc2c(c(=O)[nH]1)CCCC2,4.12%
2,Cn1c(/C(C#N)=C/c2ccc(-c3ccc(S(N)(=O)=O)cc3)o2)nc2ccccc21,9.43%
3,C=CCOc1ccc(/C=C2\SC(=Nc3cccnc3)NC2=O)cc1,6.73%
4,COc1ccc(-c2onc3ccc(C(C)=O)cc23)cc1,18% (active)
5,CCOC(=O)c1c(-c2ccc(C)cc2)csc1NC(=O)/C(C#N)=C/c1ccc(O)c(OC)c1,4.04%
6,Cc1ccc(S(=O)(=O)Nc2ccccc2N(C)S(=O)(=O)c2ccc(C)cc2)cc1,9.04%
7,COCCn1c(=NC(=O)/C=C/c2ccccc2)sc2cc(NC(C)=O)ccc21,19.9% (active)
8,CC(=O)OCCn1c2nc(=O)[nH]c(=O)c-2nc2cc(C)c(C)cc21,1.76%
9,COc1ccc2nc3ccccc3[n+]([O-])c2c1,13.1% (active)
10,CCN1/C(=C\c2ccc3ccccc3[n+]2CC)Sc2cc(C)ccc21,57.9% (active)
11,COC(=O)C1=NN(C(=O)c2ccc(Br)cc2)C(O)(C(C)(C)C)C1 (stereo not given),13.4% (active)
12,Cc1cccc(/C=C2/SC(=O)N(Cc3ccccc3)C2=O)n1,47.1% (active)
13,O=C(CCN1C(=O)/C(=C/c2cccs2)SC1=S)NNC(=O)c1cccc(O)c1,7.19%
14,CCOc1ccc(S(=O)(=O)n2ccnc2)c2ccccc12,12.2% (active)
15,CCc1ccc(/C=N/n2c(C)cc(C)c(C#N)c2=O)cc1,7.16%
16,COC(=O)c1cc2c(C)c(C)c3ccccn3c-2c1C(=O)OC,5.27%
17,CCOC(=O)c1cnc2ccccc2c1Nc1ccc(C(=O)O)cc1,161% (active)
18,CN(C)C(CNC(=O)CSc1nc2ccccc2c(=O)n1Cc1ccco1)c1ccccc1 (stereo not given),12.1% (active)
19,COc1ccccc1C(=O)Nc1nnn(C)n1,10%
20,CCOc1ccc(C(=O)NCC(=O)N2CCC3CCCCC3C2)cc1OCC (stereo not given),167% (active)
21,C/C(N)=C(/C#N)C(=O)CSc1n[nH]c(-c2cccs2)n1,11.4%
22,COc1cccc(C2C3CN(C)CC=C3C(C#N)=C(N)C2(C#N)C#N)c1OC (stereo not given),8.43%
